Most compounds without a hit are left out; they make up all but 1.8% or so of the library.
mABHD4 FP: ABHD4 (mouse) inhibition, primary FP screen; Q8VD66; purified mABHD4, FP-Rh probe fluorescence polarization; inhibition, % at 8.92 µM; actives 0.54% (n = 370,000); AID 720543;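 active means inhibition exceeding the mean over every tested compound plus 3 SD, cut at about 30% in these data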;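 further: 0% = plate median of compound wells and 100% = S159A mutant with DMSO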
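Test system: mouse ABHD4 enzyme, wild type. Reagent: FP-Rh fluorescent activity-based probe, added after compound pre-incubation. Timing: pre-incubation 45 min, probe exposure 60 min, at 25 °C. Technique: FP readout, ex 525 nm / em 598 nm. Benchmarks: high control S159A mutant with DMSO, low control median of compound wells.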
HTRA1 inhibitor: HTRA1 (human) protease inhibition; Q92743; recombinant HTRA1, FP-rhodamine activity-based probe, fluorescence polarization; inhibition, % at 5.96 µM; actives 0.5% (n = 340,000); AID 504803; in the data active means inhibition above about 36%;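 further: 0% = enzyme with DMSO and 100% = wells lacking enzyme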
Fam108B inh: Fam108B inhibition, counter-screen for RBBP9 inhibitors; inhibition, % at 9.51 µM; actives 0.33% (n = 300,000); recombinant Fam108B, FP-Rh probe fluorescence polarization;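 active means inhibition above the screen mean inhibition plus 3 SD, computed separately per campaign, cut at about 18% in these data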;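 further: inhibitors lower polarization as less probe binds the enzyme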
SIAE primary: human SIAE inhibition, primary screen; SIAE FP-Rh probe binding, fluorescence polarization; inhibition, % at 9.66 µM; actives 0.69% (n = 370,000); AID 1053197;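 active means inhibition above a cutoff: mean of compounds within the control limits plus 3 SD of those, cut at about 17% in these data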;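 further: 0% = plate median of compound wells and 100% = probe without SIAE protein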
Target sequence (Q9HAT2 whole entry, looked up): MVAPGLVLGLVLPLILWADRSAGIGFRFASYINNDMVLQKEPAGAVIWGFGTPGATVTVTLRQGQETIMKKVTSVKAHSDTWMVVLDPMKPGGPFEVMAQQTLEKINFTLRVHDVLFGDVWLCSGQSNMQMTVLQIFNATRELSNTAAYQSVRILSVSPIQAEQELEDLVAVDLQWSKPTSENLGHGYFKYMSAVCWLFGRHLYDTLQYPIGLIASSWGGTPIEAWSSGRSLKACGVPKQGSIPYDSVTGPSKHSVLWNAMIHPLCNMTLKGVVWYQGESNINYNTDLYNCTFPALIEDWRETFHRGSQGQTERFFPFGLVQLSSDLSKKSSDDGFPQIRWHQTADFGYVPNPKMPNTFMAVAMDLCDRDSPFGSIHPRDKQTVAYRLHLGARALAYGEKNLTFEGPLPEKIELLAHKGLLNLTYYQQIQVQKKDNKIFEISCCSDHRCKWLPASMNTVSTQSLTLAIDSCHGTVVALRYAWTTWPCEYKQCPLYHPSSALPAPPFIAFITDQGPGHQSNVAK
TCR-CD3 inh: blocks the human TCR-CD3 interaction; TAMRA-labeled TCR probe fluorescence, biochemical; inhibition, % at 9.4 µM; actives 0.37% (n = 360,000); AID 651800;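 further: recombinant mutant TCR 2C K166C tagged with TAMRA read by polarization; 0% = receptor in buffer alone and 100% = receptor with positive control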
PME-1 primary: PME-1 (human) inhibition; Q9Y570; AID 2130; actives 0.53% (n = 320,000); recombinant PME-1, FP-Rh probe fluorescence polarization; inhibition, % at 5.9 µM;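 active means inhibition above the campaign mean of all compounds plus 3 SD, cut at about 26% in these data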;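 further: competitive labeling of PME-1 active site by serine hydrolase directed probe; 0% = PME-1 with DMSO and 100% = wells lacking PME-1 enzyme; inhibitors block probe labeling so polarization falls and inhibition rises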
Fam108b inh conf: confirmation of mouse Fam108b serine hydrolase inhibitors. actives 44% (n = 930). shares compounds with Fam108B inh. recombinant Fam108b, FP-Rh probe fluorescence polarization. AID 1978. inhibition, % at 9.51 µM;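 active means inhibition above a limit from the primary screen, the mean over all compounds plus 3 SD, cut at about 19% in these data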;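 further: 0% = median of active Fam108b wells and 100% = catalytically dead S170A mutant; inhibitors free the probe so polarization falls as inhibition rises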
Fam108b inh: inhibits mouse Fam108b in gel-based ABPP; shares compounds with Fam108B inh; recombinant Fam108b, fluorophosphonate probe; inhibition, % at 20 µM; actives 44% (n = 260); in the data active means inhibition above about 40%
HTRA1 conf: confirmation of human HTRA1 inhibitors; inhibition, % at 5.96 µM; shares compounds with HTRA1 inhibitor; recombinant HTRA1, FP-rhodamine activity-based probe, fluorescence polarization; AID 540248; actives 66% (n = 1,600);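 active means mean inhibition over three repeats above a set limit taken from the earlier primary screen, cut at about 37% in these data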;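 further: 0% = HTRA1 with DMSO and 100% = wells lacking HTRA1; inhibitors block probe binding so polarization drops and inhibition rises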
BSA probe FL: BSA probe counter-screen for TCR-CD3 inhibitors | actives 10% (n = 1,200) | shares compounds with TCR-CD3 inh | TAMRA-labeled BSA probe fluorescence counterscreen | AID 652035 | inhibition, % at 9.4 µM; in the data active means inhibition above about 23%;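 further: 0% = buffer low control and 100% = reference high control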
TCR-CD3 inh conf: TCR-CD3 interaction inhibition, confirmation; shares compounds with TCR-CD3 inh; TAMRA-labeled TCR probe fluorescence binding assay; inhibition, % at 9.4 µM; actives 48% (n = 1,200); AID 652036
mABHD4 conf: confirmation of mouse ABHD4 inhibitors; AID 720658; shares compounds with mABHD4 FP; inhibition, % at 8.92 µM; purified mABHD4, FP-Rh probe fluorescence polarization; actives 55% (n = 1,800);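 active means mean inhibition across replicates above the hit cutoff set in the primary screen, cut at about 30% in these data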;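 further: 0% = wild-type ABHD4 with DMSO and 100% = catalytically dead S159A mutant with DMSO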
SIAE inh conf: confirmation of human SIAE inhibitors; shares compounds with SIAE primary; SIAE FP-Rh activity-based probe, fluorescence polarization; inhibition, % at 9.66 µM; actives 13% (n = 2,300); AID 1117263;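 active means mean inhibition of the replicates above the hit cutoff set in the primary screen, cut at about 17% in these data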;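 further: 0% = SIAE with DMSO and probe and 100% = probe without SIAE; inhibitors lower polarization as more probe stays unbound to SIAE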
The depositor's hits bear a star. Unless noted, no stated cut-off is given here; in the data, active means inhibition above about 19%; inactive means the rest.

`Nc1ccc2nc(-c3cccc(-c4nc5ccc(N)cc5[nH]4)c3)[nH]c2c1` gave mABHD4 FP -3, HTRA1 inhibitor 8, Fam108B inh 25*, SIAE primary 26*, TCR-CD3 inh -10, PME-1 primary 51*, Fam108b inh conf 146*, Fam108b inh 90* and SIAE inh conf 37*.
`Cc1ccc2[nH]c(C)c(/C=N/Nc3nc4ccccc4s3)c2c1` gave mABHD4 FP 31*, HTRA1 inhibitor 49*, Fam108B inh 27*, SIAE primary 41*, TCR-CD3 inh 3, PME-1 primary 58*, Fam108b inh conf 3, HTRA1 conf 53*, mABHD4 conf 43* and SIAE inh conf 17.
Cc1c(O)cc2n(c1=O)-c1ccccc1C2(C)C was read as mABHD4 FP 4, HTRA1 inhibitor 10, Fam108B inh -1, SIAE primary -1, TCR-CD3 inh -3 and PME-1 primary 5.
`Oc1ccc(N=Cc2ccc(OCc3ccccc3)cc2)cc1` gave mABHD4 FP 68*, HTRA1 inhibitor 63*, Fam108B inh 20*, SIAE primary 45*, TCR-CD3 inh 32*, PME-1 primary 27*, Fam108b inh conf 0, HTRA1 conf -9, BSA probe FL 4, TCR-CD3 inh conf 0, mABHD4 conf 16 and SIAE inh conf 4.
`COc1ccc(Nc2ncnc3sc(-c4ccccc4)cc23)cc1OC` gave mABHD4 FP 19, HTRA1 inhibitor -14, Fam108B inh 54*, SIAE primary 23*, TCR-CD3 inh -6, PME-1 primary 39*, Fam108b inh conf -12 and SIAE inh conf 15.
Oc1ccc(/C=N/Nc2ccc(Cl)nn2)c(O)c1O was read as mABHD4 FP 40*, HTRA1 inhibitor 57*, Fam108B inh 23*, SIAE primary 23*, TCR-CD3 inh 56*, PME-1 primary -3, Fam108b inh conf -8, HTRA1 conf 41*, BSA probe FL -20, TCR-CD3 inh conf 55*, mABHD4 conf 81* and SIAE inh conf -4.
For COC(=O)[C@]12C[C@H](CC(=O)NCc3ccc(OC)c(OC)c3)C(=O)N(CCC3=CCCCC3)C1=C[C@H](C1CCCC1)O[C@@H]2C the results were mABHD4 FP -4 and SIAE primary 1.
Screening Cc1cc(C)c(Nc2cc(S(=O)(=O)O)c(N)c3c2C(=O)c2ccccc2C3=O)c(C)c1 returned mABHD4 FP 77*, HTRA1 inhibitor 66*, Fam108B inh 70*, SIAE primary 35*, TCR-CD3 inh 6, PME-1 primary 64*, Fam108b inh conf 93*, HTRA1 conf 67*, mABHD4 conf 110* and SIAE inh conf 29*.
For CCC1OC2(C)OC(=N)C1(C#N)C(C#N)(C#N)C2c1ccccc1 (configuration not stated) the results were mABHD4 FP 11, HTRA1 inhibitor 12, Fam108B inh 11, SIAE primary 7, TCR-CD3 inh 8 and PME-1 primary 11.
For C/C(=C/c1nc(N)n(Cc2ccccc2)c1Cc1ccccc1)Cn1[nH]c(=O)n(-c2ccccc2)c1=O the results were mABHD4 FP -4 and SIAE primary 8.
For CN(C)S(=O)(=O)c1ccc(-c2csc(N/N=C/c3ccc(O)cc3)n2)cc1 the results were mABHD4 FP -3, HTRA1 inhibitor 26, Fam108B inh 29*, SIAE primary 20*, TCR-CD3 inh -5, PME-1 primary 35*, Fam108b inh conf 9 and SIAE inh conf 24*.
For COC(=O)C1=C(N)Oc2cc(C)n(CC3CCCO3)c(=O)c2C1c1ccccc1OC (configuration not stated) the results were mABHD4 FP 0, HTRA1 inhibitor 5, Fam108B inh 0, SIAE primary 6, TCR-CD3 inh 3 and PME-1 primary -3.
`O=[N+]([O-])c1cccc(-c2csc(N/N=C/c3cccc(O)c3)n2)c1` gave mABHD4 FP 8, HTRA1 inhibitor 4, Fam108B inh 32*, SIAE primary 27*, TCR-CD3 inh 7, PME-1 primary 11, Fam108b inh conf 31* and SIAE inh conf 0.
Screening Cc1ccc2c(c1)N(CCCC(=O)NCc1c(F)cccc1F)C(=O)CO2 returned mABHD4 FP -6 and SIAE primary -2.
COc1cccc2c1C(=O)c1c(O)c3c(c(O)c1C2=O)C[C@@](O)(C(C)=O)C[C@@H]3O[C@H]1C[C@H](N)[C@H](O)[C@H](C)O1 was read as mABHD4 FP 62*, HTRA1 inhibitor 72*, SIAE primary 45*, TCR-CD3 inh 162*, Fam108b inh 0, HTRA1 conf 74*, BSA probe FL 183*, TCR-CD3 inh conf 150* and mABHD4 conf 48*.
`O=[N+]([O-])c1cc(Cl)cc(C=NNC(=S)Nc2ccc(S(=O)(=O)N3CCOCC3)cc2)c1O` gave Fam108b inh 0.
Cc1c2cc(O)c(=O)cc-2oc2cc(O)c(O)cc12 was read as mABHD4 FP 35*, HTRA1 inhibitor 49*, Fam108B inh 114*, SIAE primary 56*, TCR-CD3 inh 184*, PME-1 primary 113*, Fam108b inh conf 138*, Fam108b inh 0, HTRA1 conf 125*, BSA probe FL active, TCR-CD3 inh conf active and SIAE inh conf 104*.
Screening COc1ccc(NC(=O)c2cc3c(-c4ccc(OC)c(OC)c4)nn(C)c3s2)cc1OC returned mABHD4 FP 17, HTRA1 inhibitor 14, Fam108B inh 46*, SIAE primary 19*, TCR-CD3 inh 9, PME-1 primary 17, Fam108b inh conf -1 and SIAE inh conf 13.
